For series [1], the target named is T1, Peroxisome proliferator-activated receptor alpha (Homo sapiens, UniProt Q07869).
T1 sequence (Q07869 whole entry): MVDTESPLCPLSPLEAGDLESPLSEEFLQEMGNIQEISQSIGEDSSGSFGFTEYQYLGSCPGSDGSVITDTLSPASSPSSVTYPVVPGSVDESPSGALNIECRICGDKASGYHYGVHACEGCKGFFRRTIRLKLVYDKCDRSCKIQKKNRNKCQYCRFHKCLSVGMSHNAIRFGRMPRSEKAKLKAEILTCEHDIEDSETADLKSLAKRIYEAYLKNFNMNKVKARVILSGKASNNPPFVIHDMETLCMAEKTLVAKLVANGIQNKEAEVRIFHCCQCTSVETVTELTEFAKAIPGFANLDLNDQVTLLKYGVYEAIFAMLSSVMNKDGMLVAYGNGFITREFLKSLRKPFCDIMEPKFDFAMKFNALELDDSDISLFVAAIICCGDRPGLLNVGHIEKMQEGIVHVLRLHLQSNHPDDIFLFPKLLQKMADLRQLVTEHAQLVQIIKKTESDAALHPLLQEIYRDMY
In words: Partial agonist activity at human recombinant PPARalpha LBD expressed in HEK293 cells co-transfected with Gal4 assessed as beta-galactosidase activity at 1 uM by luciferase based transactivation assay. In kind it is functional, cell-based. Put shortly:
(§1)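 GAL4-hPPAR LBD fusion transactivation: cells co-transfected with CMX-GAL4N-hPPAR LBD receptor plasmid, TK-MH100x4-LUC reporter and CMX β-galactosidase normalization plasmid. Positive controls (fenofibric acid for PPARα; ciglitazone 100 nM for PPARγ) and test compounds added 6 h later; overnight incubation. Luminescence read after luciferin addition; β-galactosidase absorbance at 405 nm used for normalization.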

Series [2] has as its target T2, Peroxisome proliferator-activated receptor gamma (Homo sapiens, UniProt P37231).
T2 sequence (P37231 whole entry): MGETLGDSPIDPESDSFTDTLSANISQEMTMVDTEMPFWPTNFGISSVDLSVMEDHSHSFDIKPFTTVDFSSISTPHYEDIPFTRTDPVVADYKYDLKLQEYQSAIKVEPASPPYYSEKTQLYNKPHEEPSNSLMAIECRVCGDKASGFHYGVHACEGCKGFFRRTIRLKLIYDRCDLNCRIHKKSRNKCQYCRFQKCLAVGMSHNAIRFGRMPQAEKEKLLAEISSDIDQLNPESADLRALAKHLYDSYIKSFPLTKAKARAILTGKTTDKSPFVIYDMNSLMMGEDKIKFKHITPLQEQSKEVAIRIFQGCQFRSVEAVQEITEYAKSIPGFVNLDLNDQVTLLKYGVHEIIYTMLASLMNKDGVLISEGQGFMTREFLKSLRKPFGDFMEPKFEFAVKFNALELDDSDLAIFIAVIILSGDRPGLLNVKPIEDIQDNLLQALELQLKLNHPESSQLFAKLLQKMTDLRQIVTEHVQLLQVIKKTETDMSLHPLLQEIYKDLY
In words: Partial agonist activity at human recombinant PPARgamma LBD expressed in HEK293 cells co-transfected with Gal4 assessed as beta-galactosidase activity at 1 uM by luciferase based transactivation assay. In kind it is functional, cell-based.

Series [3] can be described thus: Thermodynamic aqueous solubility of the compound in 1:15 M of 50% EtOH and phosphate buffer at pH 7.4. In kind it is physicochemical. The settings on record: for solubility thermodynamic: 50% EtOH and phosphate buffer; for solubility: buffer. The essentials:
(§2)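 Thermodynamic solubility: about 1 mg solid ground in agate mortar, suspended in 1.0 mL of either 1:15 M phosphate buffer pH 7.4 or an equal-volume mix of that buffer with EtOH. Shaken 48 h at 25 °C, filtered (0.22 µm), filtrate diluted in DMF and quantified by reversed-phase HPLC-UV (262–295 nm) against a calibration curve, corrected for dilution.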

The nature of series [4]: Thermodynamic aqueous solubility of the compound in phosphate buffer at pH 7.4. Format: physicochemical. The essentials:
as §2

Series [5] concerns the target T3, Peroxisome proliferator-activated receptor delta (Homo sapiens, UniProt Q03181).
T3 sequence (Q03181 whole entry): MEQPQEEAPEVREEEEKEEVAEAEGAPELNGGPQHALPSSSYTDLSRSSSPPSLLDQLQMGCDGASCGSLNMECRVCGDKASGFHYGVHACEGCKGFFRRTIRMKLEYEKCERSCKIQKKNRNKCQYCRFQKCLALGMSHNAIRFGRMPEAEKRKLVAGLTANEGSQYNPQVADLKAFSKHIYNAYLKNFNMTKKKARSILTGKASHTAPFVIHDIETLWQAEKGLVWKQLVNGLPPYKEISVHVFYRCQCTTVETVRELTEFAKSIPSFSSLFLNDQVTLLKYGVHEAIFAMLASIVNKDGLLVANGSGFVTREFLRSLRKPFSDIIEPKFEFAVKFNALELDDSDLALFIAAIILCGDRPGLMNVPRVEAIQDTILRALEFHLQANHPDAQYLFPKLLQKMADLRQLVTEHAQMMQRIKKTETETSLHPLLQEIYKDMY
The series can be described thus: Partial agonist activity at human recombinant PPARdelta LBD expressed in HEK293 cells co-transfected with Gal4 assessed as beta-galactosidase activity by luciferase based transactivation assay. Format: functional, cell-based.

Series [6] addresses T1, Peroxisome proliferator-activated receptor alpha. In words: Partial agonist activity at human recombinant PPARalpha LBD expressed in HEK293 cells co-transfected with Gal4 assessed as beta-galactosidase activity by luciferase based transactivation assay. Format: functional, cell-based. Put shortly:
as §1

In series [7] the target is T4, Peroxisome proliferator-activated receptor alpha (Homo sapiens) (UniProt Q07869).
T4 sequence (whole entry): T1 sequence (Q07869 whole entry)
In words: Partial agonist activity at human recombinant PPARalpha LBD expressed in HEK293 cells co-transfected with Gal4 assessed as beta-galactosidase activity by luciferase based transactivation assay relative to fenofibric acid. Format: functional, cell-based. Put shortly:
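GAL4-based reporter system analogous to the PPARδ assay, using a GAL4 DNA-binding domain–PPARα LBD chimera, TK-MH100x4-LUC reporter and CMX β-galactosidase for normalization. Positive control and test compounds were added 6 h after the preceding step and incubated overnight. Luciferase luminescence was read after luciferin addition, and β-galactosidase by absorbance at 405 nm. Efficacy was expressed relative to fenofibric acid.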

Series [8] addresses T3, Peroxisome proliferator-activated receptor delta. In words: Partial agonist activity at human recombinant PPARdelta LBD expressed in HEK293 cells co-transfected with Gal4 assessed as beta-galactosidase activity at 1 uM by luciferase based transactivation assay. Format: functional, cell-based. The essentials: as §1

Values after ≈ are worked out from the molar mass of the structure shown. Some results are limits rather than exact numbers.

By EC50 is commonly meant the concentration needed to bring the measured effect to its halfway point. By solubility (thermodynamic) is commonly meant solubility found after equilibrating the solid with the medium. Usually solubility stands for how much of the substance goes into solution per volume.

`CCCCOc1ccc(-c2ccc(C(=O)O)cc2F)cc1CNC(=O)c1ccc(C(F)(F)F)cc1F`: the EC50 entry in series [1] and in series [2] was “Not Active” in each case. For the same compound, the values for the solubility (thermodynamic) in series [3] and in series [4] were 3220 µg/mL (≈ 6350 µM) and below 1 µg/mL, respectively.

For the compound `CCCCOc1ccc(-c2ccc(C(=O)O)cn2)cc1CNC(=O)c1ccc(C(F)(F)F)cc1F`, the EC50 entry in series [1] and in series [2] was “Not Active” throughout.

With `CCCCOc1ccc(-c2ccc(C(=O)O)cc2C)cc1CNC(=O)c1ccc(C(F)(F)F)cc1F`, in series [1], the EC50 result is reported as “Not Active”. The solubility (thermodynamic) in series [3] was 985 µg/mL (≈ 1960 µM); in series [4] it was below 1 µg/mL.

With `CCCCOc1ccc(-c2cccc(C(=O)O)c2C)cc1CNC(=O)c1ccc(C(F)(F)F)cc1F`, the half-maximal effective concentration (EC50) result in series [2] is “Not Active”. For the same compound, the values for the solubility (thermodynamic) in series [3] and in series [4] were 9950 µg/mL (≈ 19800 µM) and below 1 µg/mL, respectively.

Regarding `CCCCOc1ccc(-c2c(F)ccc(C(=O)O)c2F)cc1CNC(=O)c1ccc(C(F)(F)F)cc1F`, the concentration for a half-maximal effect (EC50) in series [5] is 5.7 nM; in series [1] it was “Not Active”; in series [2] it was “Not Active”. The compound further returned a solubility in series [3] of 10400 µg/mL (≈ 19800 µM). The compound also had a thermodynamic solubility in series [4] of 21.7 µg/mL (≈ 41.3 µM).

Turning to `CCCCOc1ccc(-c2c(C)ncc(C(=O)O)c2C)cc1CNC(=O)c1ccc(C(F)(F)F)cc1F`, the concentration for a half-maximal effect (EC50) in series [5] was 76 nM; in series [6] it was 4200 nM; in series [2], “Not Active”. Also, the Efficacy in series [7] was 100%. The solubility (thermodynamic) in series [3] is 17700 µg/mL (≈ 34100 µM); in series [4], 2700 µg/mL (≈ 5210 µM).

With `CCCCOc1ccc(-c2ccc(C(=O)O)nc2)cc1CNC(=O)c1ccc(C(F)(F)F)cc1F`, the EC50 result in series [1] and in series [2] was “Not Active” each time.

Consider `CCCCOc1ccc(-c2cccc(C(=O)O)c2)cc1CNC(=O)c1ccc(C(F)(F)F)cc1F`, for which the half-maximal effective concentration (EC50) result in series [2] is recorded as “Not Active”. The compound further gave a solubility in series [3] of 1350 µg/mL (≈ 2760 µM). Also, the solubility (thermodynamic) in series [4] is below 1 µg/mL.

Turning to `CCCCOc1ccc(-c2ccc(C(=O)O)o2)cc1CNC(=O)c1ccc(C(F)(F)F)cc1F`, the concentration for a half-maximal effect (EC50) result in series [1] and in series [2] was “Not Active” throughout.

Turning to `O=C(O)c1ccc(-c2ccc(OCCCO)c(CNC(=O)c3ccc(C(F)(F)F)cc3F)c2)cc1`, in series [8], the EC50 entry is given as “Not Active”.

Consider `CCCC(=O)Oc1ccc(-c2ccc(C(=O)O)cc2)cc1CNC(=O)c1ccc(C(F)(F)F)cc1F`, for which the EC50 result in series [8] is “Not Active”.

Regarding `CCCCOc1ccc(-c2ccc(C(=O)O)cc2)cc1CNC(=O)c1ccc(C(F)(F)F)cc1F`, the EC50 entry in series [2] is given as “Not Active”. The solubility (thermodynamic) was 375 µg/mL (≈ 766 µM) in series [3] and below 1 µg/mL in series [4].

In the case of `COCCOc1ccc(-c2ccc(C(=O)O)cc2)cc1CNC(=O)c1ccc(C(F)(F)F)cc1F`, the EC50 result in series [8] is “Not Active”.

For `CCCCOc1ccc(-c2cncc(C(=O)O)c2)cc1CNC(=O)c1ccc(C(F)(F)F)cc1F`, the EC50 in series [5] is 220 nM; in series [6], 4000 nM; in series [2], “Not Active”. The compound also came in with a solubility in series [3] of 9030 µg/mL (≈ 18400 µM). The same compound returned a thermodynamic solubility in series [4] of 7.62 µg/mL (≈ 15.5 µM).

The values above are taken from ChEMBL document CHEMBL1250551, “Improvement of water-solubility of biarylcarboxylic acid peroxisome proliferator-activated receptor (PPAR) δ-selective partial agonists by disruption of molecular planarity/symmetry” (Bioorg Med Chem, 2010).
